Measurements as given in PubChem BioAssay.
Results filed as inconclusive are left out.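 The calls were made as follows, unless noted: active = inhibition over a set limit, the all-compound mean plus 3 SD, in both replicate runs; inconclusive = over that limit in just one replicate run; inactive = at or under that limit in both runs.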

Columns and labels:
[1] = OD615 S. cerevisiae growth inhibition, permissive medium, pilot counter-assay, permissive growth control for S. cerevisiae lifespan shortening project (AID 705;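 active = growth inhibition above 25% in both replicates, a cutoff set 3 SD above the mean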); conditions: OD615, 24 h, at 10 µM, active compounds read high
Outline: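 Timing: 24 h exposure, 30 °C / Material: Saccharomyces cerevisiae strain carrying genetically modified DeaD replicative-lifespan system / Signal: OD at 615 nm / Compound: 10 µM single dose, 0.25% DMSO / Medium: SC raffinose/galactose permissive medium / Evaluation: reduction in yeast growth (OD615)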

[2] = Restrictive medium S. cerevisiae growth inhibition, OD615, pilot screen of yeast lifespan reduction project, restrictive growth control (AID 706;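 active = growth inhibition above a set limit, 3 SD over mean compound inhibition, in both replicates, cut at about 43% in these data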;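 also: modified DeaD lifespan yeast strain shifted to restrictive glucose medium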); conditions: OD615, 48 h, at 10 µM, active compounds read high
Outline: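 System: Engineered S. cerevisiae DeaD strain | Detection: OD615 | Buffer or medium: CSMM-D glucose medium | Doses: 10 µM compound, 0.25% DMSO | Timing: 4 h pre-growth plus 48 h compound exposure, 30 °C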

[3] = viability gain of MRP-1-high H69AR cells under doxorubicin, pilot screen, MRP-1 activator project, CellTiter-Glo, duplicate (AID 807;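 active = viability increase at or above a cutoff of the median across tested compounds plus 3 SD, cut at about 8.5% in these data, passing the limit was not always enough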;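 also: compound pretreatment 18-22 h then 72 h combined with doxorubicin; 0% = doxorubicin alone and 100% = vehicle without doxorubicin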); conditions: H69AR viability with doxorubicin, CellTiter-Glo luminescence; at 10 µM; active compounds read high
[4] = growth suppression of beta-catenin knockout HCT116, pilot screen, human colon tumor cells (AID 823;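 active = cell viability at or below a set limit in both duplicate runs, the limit being the all-compound median minus 4 SD, cut at about 23% in these data, passing the limit was not always enough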;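 also: 0% = wells killed by 20 µM Hyamine and 100% = untreated DMSO cell wells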); conditions: CellTiter-Glo, 60 h, at 10 µM, active compounds read low
[5] = growth suppression of PTEN-deleted HCT116, pilot screen, cell-based, HCT116 clonal line, CellTiter-Glo (AID 824;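 active = viability at or below 27.92% in each of two runs, the all-compound median minus 4 SD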;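 also: 0% = 20 µM Hyamine control and 100% = vehicle cell control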); conditions: 60 h, at 10 µM, active compounds read low
[6] = inhibitors of the yeast RAM network, pilot screen, dse1pr::URA3 reporter, 5-FOA selection (AID 869);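 also: 0% = DMSO wells with no growth and 100% = 10 µM 1-NA-PP1 with full growth; RAM network block rescues cells from 5-FOA so hits raise OD615 growth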; conditions: S. cerevisiae dse1pr::URA3 5-FOA growth, OD615, 2 d; at 10 µM; active compounds read high; strain carries analog-sensitive mutant Cbk1 kinase
[7] = RAM signaling pathway blockade in yeast – S. cerevisiae, Pdr1DBD-CYC8 efflux-inhibited sensitized strain, primary screen (AID 1298;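 active = RAM network inhibition above 8.4% in each of two replicates, 3 SD over the compound average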;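 also: 0% = DMSO untreated cells without growth and 100% = 10 µM 1-NA-PP1 full growth; higher means more yeast growth rescued from 5-FOA killing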); conditions: S. cerevisiae cbk1-as DSE1-URA3 strain, 5-FOA growth OD615, 2 d; at 50 µM; active compounds read high

CC1CCc2nn(CC(=O)NCCC3=CCCCC3)cc2C1 (stereo not drawn)
inactive: growth inhibition [1] 4.45% | growth inhibition [2] -4.16% | viability increase [3] -1.4% | viability [4] 101% | viability [5] 94.5% | inhibition [6] 0.595% | RAM network inhibition [7] 0.3%

CCc1ccc(C2CC(c3ccc(C)cc3)n3nc(N)nc3N2)cc1 (stereo not drawn)
inactive: growth inhibition [1] 5.21% | growth inhibition [2] 24.1% | viability increase [3] 0.11% | viability [4] 101% | viability [5] 107% | inhibition [6] 1.35% | RAM network inhibition [7] 8.9%

Cc1cc(C)nc(SCC(=O)N2CCCCC2)n1
inactive: growth inhibition [1] -13.6% | growth inhibition [2] -20% | viability increase [3] 0.71% | viability [4] 97.4% | viability [5] 101% | inhibition [6] 2.34% | RAM network inhibition [7] 0.74%

CCOC(=O)N(C)OC(=O)Nc1ccc(Cl)c(Cl)c1
inactive: growth inhibition [1] -17.1% | growth inhibition [2] -20.5% | viability increase [3] -0.16% | viability [4] 95.6% | viability [5] 90.8% | inhibition [6] 0.52% | RAM network inhibition [7] 5.93%

CCOC(=O)C1CCN(C(=O)CN(c2ccc(OC)cc2)S(=O)(=O)c2c(C)noc2C)CC1
inactive: growth inhibition [1] -7.19% | growth inhibition [2] -5.5% | viability increase [3] -2.59% | viability [4] 98.5% | viability [5] 96.7% | inhibition [6] 2.41% | RAM network inhibition [7] 3.41%

Cc1nc2nc[nH]c2cc1Br
inactive: growth inhibition [1] 5.74% | growth inhibition [2] 6.22% | viability increase [3] -2.75% | viability [4] 97.8% | viability [5] 100% | inhibition [6] 0.705% | RAM network inhibition [7] -0.41%

CC(C)N(C(=O)CSc1nc2c([nH]1)c(=O)n(C)c(=O)n2C)c1ccccc1
inactive: growth inhibition [1] -4.33% | growth inhibition [2] -12.7% | viability increase [3] 1.94% | viability [4] 106% | viability [5] 102% | inhibition [6] 1.22% | RAM network inhibition [7] 6.3%

CCOC(=O)COn1c(=O)c(=O)n(O)c2ccccc21
inactive: growth inhibition [1] -14.5% | growth inhibition [2] -14.8% | viability increase [3] -4.99% | viability [4] 87.2% | viability [5] 87.1% | inhibition [6] 1.54% | RAM network inhibition [7] 1.4%

CCOC(=O)c1cccc(NC(=O)CNC(=O)C2CCCCC2)c1
inactive: growth inhibition [1] 3.97% | growth inhibition [2] 2.92% | viability increase [3] -0.32% | viability [4] 96.1% | viability [5] 99.2% | inhibition [6] 0.655% | RAM network inhibition [7] -0.72%

O=C(Nc1ccc(Cl)c(Cl)c1)c1ccncc1
inactive: growth inhibition [1] -19.8% | growth inhibition [2] -34.8% | viability increase [3] -1.27% | viability [4] 101% | viability [5] 90.6% | inhibition [6] 0.83% | RAM network inhibition [7] 2.47%

Cn1c(=O)c2cc(S(=O)(=O)NC(C(=O)Nc3cccnc3)c3ccccc3)ccc2n(C)c1=O (stereo not drawn)
inactive: growth inhibition [1] -3.52% | growth inhibition [2] -1.8% | viability increase [3] -2.15% | viability [4] 99% | viability [5] 91.9% | inhibition [6] 1.96% | RAM network inhibition [7] 0.58%

COC(=O)COC(=O)c1ccc(O)cc1
inactive: growth inhibition [1] 7.13% | growth inhibition [2] 4.2% | viability increase [3] -0.65% | viability [4] 99.5% | viability [5] 102% | inhibition [6] 2.5% | RAM network inhibition [7] 2.15%

Cc1ccccc1-c1nnc(-c2ccc(Cl)cc2)o1
inactive: growth inhibition [1] -18.7% | growth inhibition [2] -20.9% | viability increase [3] -6.28% | viability [4] 77.9% | viability [5] 64.8% | inhibition [6] 4.19% | RAM network inhibition [7] 6.89%

CC(=O)CCc1c(C)[nH]c2ccc(NC(C)=O)cc2c1=O
inactive: growth inhibition [1] 5.26% | growth inhibition [2] 8.18% | viability increase [3] -0.95% | viability [4] 100% | viability [5] 98% | inhibition [6] 0.77% | RAM network inhibition [7] 2.81%

O=C(Nc1nnc(-c2ccc(Cl)cc2)o1)c1ccccc1Br
inactive: growth inhibition [1] 0.92% | growth inhibition [2] 20.1% | viability increase [3] -3.81% | viability [4] 68.8% | viability [5] 60.9% | inhibition [6] 0.69% | RAM network inhibition [7] 1.62%

CCC(C)(C(=O)NC1CCCCC1)N(Cc1ccco1)C(=O)CC1NC(=O)NC1=O (stereo not drawn)
inactive: growth inhibition [1] -7.46% | growth inhibition [2] -7.12% | viability increase [3] -3.95% | viability [4] 97% | viability [5] 94.9% | inhibition [6] 1.58% | RAM network inhibition [7] 1.8%

CCC(C)C1C(C#N)=C(N)OC2=C1C(=O)CC(C)(C)C2 (stereo not drawn)
inactive: growth inhibition [1] -10.1% | growth inhibition [2] -15.1% | viability increase [3] -3.48% | viability [4] 103% | viability [5] 86.5% | inhibition [6] 1.31% | RAM network inhibition [7] 6.21%

COc1ccc(C2N(c3cc(Cl)ccc3OC)C(=O)C3CCCN32)cc1 (stereo not drawn)
inactive: growth inhibition [1] 2.4% | growth inhibition [2] -1.37% | viability increase [3] -1.89% | viability [4] 106% | viability [5] 96.9% | inhibition [6] 1.01% | RAM network inhibition [7] -0.42%

CCSc1nnc(NC(=O)c2cc3c(s2)CCCC3)s1
inactive: growth inhibition [1] -3.65% | growth inhibition [2] -0.425% | viability increase [3] -1.67% | viability [4] 54.3% | viability [5] 60.2% | inhibition [6] 2% | RAM network inhibition [7] -1.29%

O=C1CCC(=O)N1c1ccc(CSc2nnnn2C2CCCCC2)cc1
inactive: growth inhibition [1] -0.7% | growth inhibition [2] 4.66% | viability increase [3] 0.3% | viability [4] 103% | viability [5] 97.6% | inhibition [6] -0.145% | RAM network inhibition [7] 1.92%

Cn1c(=NC(=O)C2CC2)sc2cc(F)cc(F)c21
inactive: growth inhibition [1] -0.79% | growth inhibition [2] 8.89% | viability increase [3] -4.58% | viability [4] 91.3% | viability [5] 92.6% | inhibition [6] 1.81% | RAM network inhibition [7] 7.52%

Cc1ccccc1-c1c(C)oc2cc(O)ccc2c1=O
inactive: growth inhibition [1] 1.68% | growth inhibition [2] -0.005% | viability increase [3] -4.28% | viability [4] 96.8% | viability [5] 92.2% | inhibition [6] 2.21% | RAM network inhibition [7] 2.67%

COc1ccccc1OCC(=O)N(Cc1nc(-c2ccc(Cl)cc2)no1)C(C)C
inactive: growth inhibition [1] -16.3% | growth inhibition [2] -10.6% | viability increase [3] 2.37% | viability [4] 84.7% | viability [5] 82.5% | inhibition [6] 1.4% | RAM network inhibition [7] 6.52%

COc1cc2c(cc1OC)CN(Cc1cccs1)CC2
inactive: growth inhibition [1] -20.3% | growth inhibition [2] -28.9% | viability increase [3] -1.14% | viability [4] 86.4% | viability [5] 90% | inhibition [6] 2.71% | RAM network inhibition [7] 2.76%
